Test results from ChEMBL document CHEMBL1125138, “1,3-Dialkyl-3-acyltriazenes, a novel class of antineoplastic alkylating agents” (J Med Chem, 1990).

What was measured:
A498 = assay: Evaluated for the inhibitory concentration required to cause growth inhibition of A498Rem- renal cell line using the MTT Cytotoxicity Assay; type: functional, cell-based; conditions: Homo sapiens
In short: (§1)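 MTT microculture tetrazolium growth assay on human cell lines and normal fibroblasts. Cells seeded at 1000 cells/well, with compound added 24 h after plating. Cultures then incubated a further 6 days at 37 °C before MTT read-out of growth versus untreated cells.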

A-427 = assay: Evaluated for the inhibitory concentration required to cause growth inhibition of A427Mer- cell line of lung using the MTT Cytotoxicity Assay; type: functional, cell-based; conditions: Homo sapiens; in short: as §1
A704 = assay: Evaluated for the inhibitory concentration required to cause growth inhibition of A704Rem- renal cell line using the MTT Cytotoxicity Assay; type: functional, cell-based; conditions: Homo sapiens; in short: as §1
A673 = assay: Evaluated for the inhibitory concentration required to cause growth inhibition of A673Mer+ sarcoma cell line using the MTT Cytotoxicity Assay; type: functional, cell-based; conditions: Homo sapiens; in short: as §1
A 172 = assay: Evaluated for the inhibitory concentration required to cause growth inhibition of A172Mer- cell line of central nervous system (CNS) using the MTT Cytotoxicity Assay; type: functional, cell-based; conditions: Homo sapiens; in short: as §1
CCD 19Lu = assay: Evaluated for the inhibitory concentration required to cause growth inhibition of CCD-19Lu fibroblasts cell line using the MTT Cytotoxicity Assay; type: functional, cell-based; conditions: Homo sapiens; in short: as §1
DOD-1 = assay: Evaluated for the inhibitory concentration required to cause growth inhibition of DOD-1 breast cell line using the MTT Cytotoxicity Assay; type: functional, cell-based; conditions: Homo sapiens; in short: as §1
NCI-H460 = assay: Evaluated for the inhibitory concentration required to cause growth inhibition of H460 cell line of lung using the Microculture Tetrazolium (MTT) Cytotoxicity Assay; type: functional, cell-based; conditions: Homo sapiens; in short: as §1
NCI-H358 = assay: Evaluated for the inhibitory concentration required to cause growth inhibition of H358M cell line of lung using the Microculture Tetrazolium (MTT) Cytotoxicity Assay; type: functional, cell-based; conditions: Homo sapiens; in short: as §1
NCI-H125 = assay: Evaluated for the inhibitory concentration required to cause growth inhibition of H125 cell line of lung using the Microculture Tetrazolium (MTT) Cytotoxicity Assay; type: functional, cell-based; conditions: Homo sapiens; in short: as §1
NCI-H322M = assay: Evaluated for the inhibitory concentration required to cause growth inhibition of H322M cell line of lung using the Microculture Tetrazolium (MTT) Cytotoxicity Assay; type: functional, cell-based; conditions: Homo sapiens; in short: as §1
NCI-H23 = assay: Evaluated for the inhibitory concentration required to cause growth inhibition of H23 cell line of lung using the Microculture Tetrazolium (MTT) Cytotoxicity Assay; type: functional, cell-based; conditions: Homo sapiens; in short: as §1
LOX IMVI = assay: Evaluated for the inhibitory concentration required to cause growth inhibition of LOX melanoma cell line using the MTT Cytotoxicity Assay; type: functional, cell-based; conditions: Homo sapiens; in short: as §1
MCF7 = assay: Evaluated for the inhibitory concentration required to cause growth inhibition of MCF-7 breast cell line using the MTT Cytotoxicity Assay; type: functional, cell-based; conditions: Homo sapiens; in short: as §1
[1] = system: MAR BEL fibroblasts cell line; assay: Evaluated for the inhibitory concentration required to cause growth inhibition of MAR BEL fibroblasts cell line using the MTT Cytotoxicity Assay; type: functional, cell-based; conditions: Homo sapiens; in short: as §1
NCI/ADR-RES = assay: Evaluated for the inhibitory concentration required to cause growth inhibition of MCF-7ADR breast cell line using the MTT Cytotoxicity Assay; type: functional, cell-based; conditions: Homo sapiens; in short: as §1
Malme-3M = assay: Evaluated for the inhibitory concentration required to cause growth inhibition of MALME-3M melanoma cell line using the MTT Cytotoxicity Assay; type: functional, cell-based; conditions: Homo sapiens; in short: as §1
OVCAR-4 = assay: Evaluated for the inhibitory concentration required to cause growth inhibition of OVCAR-4 ovarian cell line using the MTT Cytotoxicity Assay; type: functional, cell-based; conditions: Homo sapiens; in short: as §1
OVCAR-3 = assay: Evaluated for the inhibitory concentration required to cause growth inhibition of OVCAR-3 ovarian cell line using the MTT Cytotoxicity Assay; type: functional, cell-based; conditions: Homo sapiens; in short: as §1
P388 [2] = assay: Evaluated in vivo for antineoplastic activity against P388 murine leukemia tumor […] after administering intra peritoneal injection on each of 5 consecutive days at a dose of 30.0 mg/kg; type: functional, Mus musculus
In short: (§2)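 P388 leukemia-bearing mice, run through the NCI Developmental Therapeutics Program. Compound given ip once daily on 5 consecutive days. Activity read out as % T/C.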

HOS-TE85 = assay: Evaluated for the inhibitory concentration required to cause growth inhibition of TE85Mer+ sarcoma cell line using the MTT Cytotoxicity Assay; type: functional, cell-based; conditions: Homo sapiens; in short: as §1
TE-671 = assay: Evaluated for the inhibitory concentration required to cause growth inhibition of TE-671 cell line of central nervous system (CNS)using the MTT Cytotoxicity Assay; type: functional, cell-based; conditions: Homo sapiens; in short: as §1
WiDr = assay: Evaluated for the inhibitory concentration required to cause growth inhibition of WiDR colon cell line using the MTT Cytotoxicity Assay; type: functional, cell-based; conditions: Homo sapiens
In short: (§3)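 MTT cell-growth assay in human cell lines: cells harvested and seeded at 1000 cells/well in 96-well plates. Compound added after 24 h, then cultures incubated a further 6 days at 37 °C. Growth measured with and without agent.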

U-251 = assay: Evaluated for the inhibitory concentration required to cause growth inhibition of U251 cell line of central nervous system (CNS) using the MTT Cytotoxicity Assay; type: functional, cell-based; conditions: Homo sapiens; in short: as §3
RPMI-7951 = assay: Evaluated for the inhibitory concentration required to cause growth inhibition of RPMI7951 melanoma cell line using the MTT Cytotoxicity Assay; type: functional, cell-based; conditions: Homo sapiens; in short: as §1
SK-MEL-5 = assay: Evaluated for the inhibitory concentration required to cause growth inhibition of SK-MEL-5 melanoma cell line using the MTT Cytotoxicity Assay; type: functional, cell-based; conditions: Homo sapiens; in short: as §1
A549 = assay: Evaluated for the inhibitory concentration required to cause growth inhibition of A549Rem- cell line of lung using the MTT Cytotoxicity Assay; type: functional, cell-based; conditions: Homo sapiens; in short: as §1
NCI-H522 (Homo sapiens) = assay: Evaluated for the inhibitory concentration required to cause growth inhibition of H522 cell line of lung using the Microculture Tetrazolium (MTT) Cytotoxicity Assay
[3] = Evaluated in vivo for antineoplastic activity against LOX melanoma amelanotic tumor xenograft in nude mice after administering intra peritoneally 3 injections at a dose of 100 mg/kg; type: functional, Homo sapiens
In short: (§4)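 Nude mice bearing tumor xenografts, run through the NCI Developmental Therapeutics Program. Compound given ip as three injections at 4-day intervals for MX-1 mammary, LX-1 lung and LOX melanoma. Activity read out as % T/C.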

[4] = Evaluated in vivo for antineoplastic activity against LOX melanoma amelanotic tumor xenograft in nude mice after administering intra peritoneally 3 injections at a dose of 400 mg/kg; type: functional, Homo sapiens; in short: as §4
[5] = Evaluated in vivo for antineoplastic activity against LOX melanoma amelanotic tumor xenograft in nude mice after administering intra peritoneally 3 injections at a dose of 800 mg/kg; type: functional, Homo sapiens; in short: as §4
[6] = Evaluated in vivo for antineoplastic activity against LX-1 Lung small cell carcinoma tumor xenograft in nude mice after administering intra peritoneally 3 injections at a dose of 200 mg/kg; type: functional, Homo sapiens; in short: as §4
[7] = Evaluated in vivo for antineoplastic activity against LX-1 Lung small cell carcinoma tumor xenograft in nude mice after administering intra peritoneally 3 injections at a dose of 100 mg/kg; type: functional, Homo sapiens; in short: as §4
MX1 [8] = assay: Evaluated in vivo for antineoplastic activity against MX-1 mammary carcinoma tumor xenograft in nude mice after administering intra peritoneally 3 injections at a dose of 200 mg/kg; type: functional, Homo sapiens; in short: as §4
MX1 [9] = assay: Evaluated in vivo for antineoplastic activity against MX-1 mammary carcinoma tumor xenograft in nude mice after administering intra peritoneally 3 injections at a dose of 400 mg/kg; type: functional, Homo sapiens; in short: as §4
MX1 [10] = assay: Evaluated in vivo for antineoplastic activity against MX-1 mammary carcinoma tumor xenograft in nude mice after administering intra peritoneally 3 injections at a dose of 100 mg/kg; type: functional, Homo sapiens; in short: as §4
P388 [11] = assay: Evaluated in vivo for antineoplastic activity against P388 murine leukemia tumor […] after administering intra peritoneal injection at a dose of 100 mg/kg.; type: functional, Mus musculus; in short: as §2
P388 [12] = assay: Evaluated in vivo for antineoplastic activity against P388 murine leukemia tumor […] after administering intra peritoneal injection at a dose of 200 mg/kg.; type: functional, Mus musculus; in short: as §2
P388 [13] = assay: Evaluated in vivo for antineoplastic activity against P388 murine leukemia tumor […] after administering intra peritoneal injection at a dose of 50 mg/kg.; type: functional, Mus musculus; in short: as §2
[14] = Evaluated in vivo for antineoplastic activity against LOX melanoma amelanotic tumor xenograft in nude mice after administering intra peritoneally 3 injections at a dose of 200 mg/kg; type: functional, Homo sapiens; in short: as §4

## CCOC(=O)N(C)/N=N\CCCl
A498
  IC50: 16 µM
A-427
  IC50: 11 µM
A704
  IC50: 18 µM
A673
  IC50: 20 µM
A 172
  IC50: 18 µM
CCD 19Lu
  IC50: 45 µM
DOD-1
  IC50: 20 µM
NCI-H460
  IC50: 50 µM
NCI-H358
  IC50: 50 µM
NCI-H125
  IC50: 30 µM
NCI-H322M
  IC50: 14 µM
NCI-H23
  IC50: 16 µM
LOX IMVI
  IC50: 2.4 µM
MCF7
  IC50: 16 µM
[1]
  IC50: 46 µM
NCI/ADR-RES
  IC50: 17 µM
Malme-3M
  IC50: 15 µM
OVCAR-4
  IC50: 26 µM
OVCAR-3
  IC50: 26 µM
P388 [2]
  T/C: 175%
HOS-TE85
  IC50: 26 µM
TE-671
  IC50: 34 µM
WiDr
  IC50: 13 µM
U-251
  IC50: 8 µM
RPMI-7951
  IC50: 13 µM
SK-MEL-5
  IC50: 10 µM
A549
  IC50: 14 µM
NCI-H522 (Homo sapiens)
  IC50: 10 µM

## CNC(=O)N(C)/N=N\CCCl
A498
  IC50: 20 µM
A-427
  IC50: 18 µM
A704
  IC50: 35 µM
A673
  IC50: 35 µM
A 172
  IC50: 27 µM
CCD 19Lu
  IC50: 60 µM
DOD-1
  IC50: 21 µM
NCI-H460
  IC50: 60 µM
NCI-H358
  IC50: 60 µM
NCI-H125
  IC50: 45 µM
NCI-H322M
  IC50: 37 µM
NCI-H23
  IC50: 18 µM
[3]
  T/C: 201%
[4]
  T/C: 309%
[5]
  T/C: 309%
LOX IMVI
  IC50: 10 µM
[6]
  T/C: -66%
MCF7
  IC50: 14 µM
[1]
  IC50: 47 µM
[7]
  T/C: -19%
NCI/ADR-RES
  IC50: 17 µM
MX1 [8]
  T/C: 1%
MX1 [9]
  T/C: -76%
MX1 [10]
  T/C: 15%
Malme-3M
  IC50: 28 µM
OVCAR-4
  IC50: 20 µM
OVCAR-3
  IC50: 20 µM
P388 [11]
  T/C: 196%
P388 [12]
  T/C: 297%
P388 [13]
  T/C: 175%
HOS-TE85
  IC50: 26 µM
TE-671
  IC50: 55 µM
WiDr
  IC50: 14 µM
U-251
  IC50: 30 µM
RPMI-7951
  IC50: 18 µM
SK-MEL-5
  IC50: 13 µM
[14]
  T/C: 309%
A549
  IC50: 26 µM
NCI-H522 (Homo sapiens)
  IC50: 13 µM
